In series [1] the test system is Trypanosoma cruzi. The experiment in a line: Trypanocidal activity against epimastigotes of Trypanosoma cruzi Tulahuen 2 assessed as inhibition of parasite growth after 4 days by trypan blue staining. It is filed as functional, organism-based. The settings on record: Tulahuen 2, 96 h. The essentials: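 Epimastigotes (Tulahuen, Tul 2) from 5-day cultures grown at 28 °C in liver/infusion medium with hemin, started at 1.5–2.5×10^6 cells/mL, exposed 4 days to compounds (typically 1.50–15 or 0.5–2.5 µM), triplicate; benznidazole 2.50–15 µM positive control. Motile cells counted in Neubauer chamber; %I from density change versus untreated; IC50 by linear regression on log concentration.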

Series [2] deals with Cruzipain (Trypanosoma cruzi) (UniProt P25779). The experiment in a line: Inhibition of epimastigotes of Trypanosoma cruzi cruzipain using Bz-Pro-Phe-Arg-pNA as substrate at 50 uM by spectrophotometric analysis. The essentials: (§1)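 Cruzipain purified from epimastigote cell-free extract by ConA-Sepharose affinity chromatography. 1 mL reaction: Tris-acetate pH 8.2 (50 µmol), 2-mercaptoethanol (10 µmol), Bz-Pro-Phe-Arg-pNA (0.3 µmol); followed at 410 nm. Compounds added in DMSO; vehicle controls with matching DMSO; E-64 reference inhibitor. Percent inhibition relative to enzyme without drug.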
Chain of Cruzipain (Trypanosoma cruzi) (P25779 123-467 limits assumed): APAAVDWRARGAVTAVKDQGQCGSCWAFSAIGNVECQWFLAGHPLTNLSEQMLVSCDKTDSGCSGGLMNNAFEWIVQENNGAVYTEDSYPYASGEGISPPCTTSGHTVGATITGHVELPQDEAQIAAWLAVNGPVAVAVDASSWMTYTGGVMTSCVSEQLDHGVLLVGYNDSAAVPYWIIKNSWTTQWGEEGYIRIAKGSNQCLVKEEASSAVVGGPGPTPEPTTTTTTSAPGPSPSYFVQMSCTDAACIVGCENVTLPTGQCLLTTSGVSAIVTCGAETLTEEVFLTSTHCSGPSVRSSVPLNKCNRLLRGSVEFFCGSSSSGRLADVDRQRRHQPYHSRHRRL

The subject of series [3] is Vero. As to the kind of experiment: Cytotoxicity against african green monkey Vero cells up to 100 uM after 24 hrs by MTT assay. The settings on record: chlorocebus sabaeus. Type of series: cell-based. The method, boiled down: (§2)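 Vero cells grown in MEM or RPMI with 10% FBS, penicillin, streptomycin, glutamine; seeded at 9×10^5 cells/mL, compounds (12.5–200.0 µM) added after 48 h, 24 h exposure. PBS wash, MTT at 0.5 mg/mL final, 1 h 37 °C, formazan dissolved in DMSO, A570 with blank subtraction. Repeated at least three times, four samples per assay.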
On the technique in general: Formazan colour is commonly taken as a measure of viable cells.

Series [4] concerns Trypanosoma cruzi. The experiment in a line: Trypanocidal activity against bloodstream trypomastigotes of Trypanosoma cruzi infected in mouse blood assessed as lytic effect after 24 hrs. Type of series: functional, organism-based. The essentials:
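Blood from infected CF1 mice (Tulahuen, Tul 2) diluted to 1.5×10^6 trypomastigotes/mL; compounds 0.30–350 µM, duplicates, 24 h. Live parasites counted in Neubauer chamber; %I = [1−CDt/CDc]×100 versus untreated. IC50 by linear regression of %I on log concentration. Means ± SD of three experiments.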

Series [5] relates to Trypanosoma cruzi. As to the kind of experiment: Trypanocidal activity against amastigotes of Trypanosoma cruzi expressing beta-galactosidase gene infected in mouse J774 cells assessed as inhibition of parasite growth after 7 days. It is filed as functional, organism-based. The settings on record: J774, 168 h. The method, boiled down:
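J774 macrophages, 5×10^3/well, infected with β-galactosidase-expressing blood trypomastigotes (clone C4) at 10:1 parasite:cell for 24 h, washed, then compounds (2–100 µM) in phenol red-free RPMI, duplicates, 7 days. Developed with 1% NP-40 and 100 µM CPRG, 4 h 37 °C, A570; uninfected ± compound wells correct colour. IC50 by linear regression of %I against log concentration.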

The target of series [6] is Cruzipain (Trypanosoma cruzi) (UniProt P25779). The experiment in a line: Inhibition of epimastigotes of Trypanosoma cruzi cruzipain using Bz-Pro-Phe-Arg-pNA as substrate at 20 uM by spectrophotometric analysis. The method, boiled down: as §1
The target is the same in series [7]. As to the kind of experiment: Inhibition of epimastigotes of Trypanosoma cruzi cruzipain using Bz-Pro-Phe-Arg-pNA as substrate at 10 uM by spectrophotometric analysis. The method, boiled down:
as §1

Series [8] relates to Trypanosoma cruzi. The experiment in a line: Inhibition of ergosterol biosynthesis in epimastigotes of Trypanosoma cruzi assessed as ratio of squalene/ergosterol at 25 uM after 24 hrs by TLC analysis (reference value: 0.76). It is filed as functional.
Series [9] can be described thus: Cytotoxicity against african green monkey Vero cells after 24 hrs by MTT assay. The settings on record: chlorocebus sabaeus. It is filed as cell-based. The method, boiled down: as §2

Molecules are shown by their SMILES.

As for `COc1cccc2c1CC/C2=N\Nc1nc(-c2ccc(Cl)cc2)cs1`, the IC50 turned out to be 11.8 µM in series [1], 19.7 µM in [4] and 0.84 µM in series [5]. In addition, the inhibition in [2], in series [6] and in series [7] was 0% in each case. Moreover, the Activity result in [3] was “Non-toxic”.

Turning to `Cc1ccc(-c2csc(N/N=C3\CCc4ccccc43)n2)cc1`, the IC50 in series [1] is more than 15 µM; in series [4], more than 500 µM. For the same molecule, the figures for the inhibition in series [2], in series [6] and in series [7] were 5%, 5% and 8%, respectively. Moreover, in series [3], the Activity entry is “Non-toxic”. Further, the Ratio in [8] came out at 0.76.

Consider `Clc1ccc(-c2csc(N/N=C3\CCc4ccccc43)n2)cc1`, for which the IC50 in [1] was found to be 8.62 µM; in [4], 308 µM. In [3], the Activity entry is “Non-toxic”.

`Cc1cccc2c1CC/C2=N\Nc1nc(-c2ccc(Cl)cc2)cs1`: the figures for the half-maximal inhibitory concentration (IC50) in series [1], in series [4] and in series [5] were 4.53 µM, 20 µM and 0.09 µM, respectively. The inhibition in [2] came to 3%; in series [6], 0%; in [7] it was 3%. In [3], the Activity result is on record as “Non-toxic”. The Ratio in [8] amounted to 1.25.

As to `Cc1ccc(-c2csc(N/N=C3\CCc4cc(C)ccc43)n2)cc1`, the 50% inhibitory concentration (IC50) in series [1] was found to be 5.24 µM; in series [4] it was 87 µM; in [5], 1.35 µM. Besides, the inhibition in series [2], in series [6] and in series [7] was 0% in each case. Besides, the Activity result in series [3] is listed as “Non-toxic”.

In the case of `Cc1cccc2c1CC/C2=N\Nc1nc(-c2ccccc2)cs1`, the values for the IC50 in series [1], in series [4] and in series [5] were 7.08 µM, 48.9 µM and 0.68 µM, respectively. For the same molecule, the inhibition came to 0% in series [2], 0% in series [6] and 3% in series [7]. For the same molecule, in [3], the Activity entry is on record as “Non-toxic”.

For `Cc1ccc2c(c1)CC/C2=N\Nc1nc(-c2ccccc2)cs1`, the values for the IC50 in series [1] and in series [4] were 4.69 µM and 172 µM, respectively. The Activity result in series [3] is listed as “Non-toxic”.

Regarding `O=C(Cn1ccnc1[N+](=O)[O-])NCc1ccccc1` [BENZNIDAZOLE], the results for the 50% inhibitory concentration (IC50) in series [1] and in series [4] were 5.39 µM and 30.3 µM, respectively. The molecule further gave a CC50 at 24 h in series [9] of 82.8 µM.

For `CC(C)C[C@H](NC(=O)[C@H]1O[C@@H]1C(=O)O)C(=O)NCCCCN=C(N)N`, the inhibition in [7] came out at 62%.

Take `Cc1ccc2c(c1)CC/C2=N\Nc1nc(-c2ccc(Cl)cc2)cs1`: the IC50 in series [1] was 7.15 µM; in series [4], 372 µM. In addition, in series [3], the Activity result is “Non-toxic”.

In the case of `COc1cc2c(cc1OC)/C(=N/Nc1nc(-c3ccc(Cl)cc3)cs1)CC2`, the half-maximal inhibitory concentration (IC50) in series [1] came out at 7.17 µM; in [4], 404 µM. For the same molecule, the Activity entry in series [3] is “Non-toxic”.

For `O=[N+]([O-])c1cccc2c1CC/C2=N\Nc1nc(-c2ccc(Cl)cc2)cs1`, the IC50 in series [1] was 17.1 µM; in [4] it was 597 µM. Besides, in series [3], the Activity entry is “Non-toxic”.

With `CN(C/C=C/C#CC(C)(C)C)Cc1cccc2ccccc12` [TERBINAFINE], the Ratio in series [8] is recorded as 1.54.

Turning to `c1ccc(-c2csc(N/N=C3\CCc4ccccc43)n2)cc1`, the IC50 was 19 µM in series [1] and more than 500 µM in [4]. For the same molecule, the Activity result in series [3] was “Non-toxic”.

`COc1cc2c(cc1OC)/C(=N/Nc1nc(-c3ccccc3)cs1)CC2`: the concentration for half-maximal inhibition (IC50) turned out to be 10.1 µM in [1] and 195 µM in [4]. Moreover, in series [3], the Activity result is reported as “Non-toxic”.

In the case of `Cc1ccc2c(c1)/C(=N/Nc1nc(-c3ccc(Cl)cc3)cs1)CC2`, the concentration for half-maximal inhibition (IC50) in [1] stood at 8.59 µM; in series [4] it was 61.1 µM. For the same molecule, in [3], the Activity entry is listed as “Non-toxic”.

In the case of `Cc1ccc2c(c1)/C(=N/Nc1nc(-c3ccccc3)cs1)CC2`, the IC50 in series [1] was 4.27 µM; in series [4] it was 22.7 µM; in series [5] it was 3.96 µM. Further, the inhibition was 0% in series [2], 0% in [6] and 3% in series [7]. Besides, in [3], the Activity result is listed as “Non-toxic”.

Take `COc1cc2c(cc1OC)/C(=N/Nc1nc(-c3ccc(C)cc3)cs1)CC2`: the IC50 in [1] is more than 15 µM; in series [4] it was 69.6 µM; in series [5], 7.72 µM. Besides, the inhibition in [2], in [6] and in [7] was 0% each time. Also, the Activity result in [3] is “Non-toxic”.

With `Cc1ccc(-c2csc(N/N=C3\CCc4c(C)cccc43)n2)cc1`, the IC50 in series [1] came out at 4.36 µM; in [4], 17.2 µM; in series [5], 0.72 µM. Besides, the inhibition turned out to be 0% in series [2], 2% in series [6] and 4% in [7]. Moreover, the Activity result in series [3] is listed as “Non-toxic”. Also, the Ratio in [8] is 2.92.

Regarding `Cc1ccc(-c2csc(N/N=C3\CCc4ccc(C)cc43)n2)cc1`, the IC50 is 4.08 µM in series [1], 49.5 µM in [4] and 0.27 µM in series [5]. Besides, the inhibition in series [2] was 0%; in series [6] it was 0%; in [7], 3%. Moreover, the Activity result in series [3] is on record as “Non-toxic”. In addition, in [8], the Ratio is listed as 0.8.

The term IC50 denotes the concentration that inhibits the measured activity by half. Usually inhibition stands for the share of the control response that was lost under treatment. The term CC50 denotes the concentration at which the toxic effect on the cells reaches its halfway point.
